The text below walks through data of ChEMBL document CHEMBL1154866, “Lanostane triterpenes from the fruiting bodies of Ganoderma lucidum and their inhibitory effects on adipocyte differentiation in 3T3-L1 Cells” (J Nat Prod, 2010).

Molecules are shown by their SMILES.

Data set [1] relates to 3T3-L1. The data set is described as follows: Inhibition of adipocytes differentiation in mouse 3T3L1 cells assessed as lipid accumulation at 40 ug/ml after 8 days by Oil red O staining relative to control. The data set is classed as functional. Particulars: 3T3-L1, 192 h. An outline of the steps: (§1)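 Differentiation induced 2 days post-confluence with DEX, 0.5 mM IBMX and insulin in DMEM/10% FBS for 2 days, then DMEM/FBS/insulin refreshed every 2 days. Sample added every 2 days for 8 days (40 µg/mL, or 5–40 µg/mL series). Day 8: PBS wash, 4% formaldehyde fixation, oil red O 30 min, dye eluted with 2-propanol, A510 versus untreated control. Mean ± SD, n=3.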

Data set [2] relates to 3T3-L1. The data set is described as follows: Cytotoxicity against mouse 3T3L1 cells at 40 ug/ml after 2 days by MTT assay. Format: cell-based. Particulars: 3t3-l1, 48 h. The gist of the method: (§2)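 3T3-L1 preadipocytes seeded at 1 × 10^4 cells/well in DMEM + 10% bovine calf serum, 37 °C, 5% CO2. After 24 h, vehicle or sample (10 to 80 µg/mL) added in serum-free DMEM. After a further 24 h, MTT added for 2 h. Formazan dissolved in DMSO, OD read at 570 nm.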

The test system of data set [3] is 3T3-L1. In words: Cytotoxicity against mouse 3T3L1 cells at 80 ug/ml after 2 days by MTT assay. The conditions noted are these: 3t3-l1, 48 h. The data set is classed as cell-based. An outline of the steps: as §2
For orientation: Tetrazolium dyes change colour on reduction, which living cells bring about.

The target of data set [4] is T1, Glycerol-3-phosphate dehydrogenase [NAD(+)], cytoplasmic (Mus musculus) (UniProt P13707).
T1 sequence (whole entry): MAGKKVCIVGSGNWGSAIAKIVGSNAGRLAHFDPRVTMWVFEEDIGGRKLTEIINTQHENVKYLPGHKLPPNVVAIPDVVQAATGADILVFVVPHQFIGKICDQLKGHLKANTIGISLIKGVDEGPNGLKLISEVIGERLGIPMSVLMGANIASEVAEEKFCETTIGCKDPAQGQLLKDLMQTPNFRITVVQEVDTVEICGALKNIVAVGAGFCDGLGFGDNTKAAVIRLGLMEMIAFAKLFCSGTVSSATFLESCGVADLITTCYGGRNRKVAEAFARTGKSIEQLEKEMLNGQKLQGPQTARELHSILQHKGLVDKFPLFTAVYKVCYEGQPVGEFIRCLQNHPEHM
The data set is described as follows: Inhibition of GPDH in mouse 3T3L1 cells assessed as reduction of NADH oxidation rate at 40 ug/ml. Format: cell-based. Also noted: scale not given: the % may be the effect or the level left. Particulars: 3T3-L1. The gist of the method: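 Preadipocytes kept in DMEM/10% BCS; induced 2 days post-confluence with DEX, 0.5 mM IBMX and insulin in DMEM/10% FBS, then DMEM/FBS/insulin. Treated every 2 days (5–40 µg/mL) to day 8. Cells collected in extraction buffer and spun 12 000 rpm, 5 min, 4 °C. Supernatant A340 decline over 5 min gives NADH oxidation with dihydroxyacetone phosphate, as units per mg protein (Bradford). Mean ± SD, n=3.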

Data set [5] has as its system 3T3-L1. In words: Inhibition of adipocytes differentiation in mouse 3T3L1 cells assessed as lipid accumulation after 8 days by Oil red O staining relative to control. The data set is classed as functional, cell-based. An outline of the steps: as §1
Data set [6] has as its system 3T3-L1. In words: Inhibition of adipocytes differentiation in mouse 3T3L1 cells assessed as lipid accumulation at 5 to 40 ug/ml after 8 days by Oil red O staining relative to control. Format: functional. An outline of the steps:
as §1

By inhibition is commonly meant the percentage by which the read-out fell short of the control. As to `CCCCOC(=O)C(C)CC(=O)C[C@@H](C)[C@H]1C[C@H](O)[C@@]2(C)C3=C(C(=O)C[C@]12C)[C@@]1(C)CCC(=O)C(C)(C)[C@@H]1C[C@@H]3O` (some centres undefined) [BUTYL GANODERATE A], the inhibition at 40 µg/mL with 3T3-L1 [1] worked out at 22%. For the same molecule, the figures for the Activity entry with 3T3-L1 [2] and in the data set with 3T3-L1 [3] were “Non-toxic” and “Toxic”, respectively.
In the case of `CCCCOC(=O)[C@H](C)CC(=O)C[C@@H](C)[C@H]1CC(=O)[C@@]2(C)C3=C(C(=O)C[C@]12C)[C@@]1(C)CC[C@H](O)C(C)(C)[C@@H]1C[C@@H]3O` [BUTYL GANODERATE B], in the data set with 3T3-L1 [1], the inhibition at 40 µg/mL came out at 22%. In the data set with 3T3-L1 [2], the Activity entry was “Non-toxic”.
Regarding `CCCCOC(=O)CC[C@@H](C)[C@H]1CC(=O)[C@@]2(C)C3=C(C(=O)C[C@]12C)[C@@]1(C)CCC(=O)C(C)(C)[C@@H]1C[C@@H]3O` [BUTYL LUCIDENATE A], in the data set with 3T3-L1 [1], the inhibition at 40 µg/mL amounted to 22%. In addition, the Activity entry is “Non-toxic” with 3T3-L1 [2] and “Toxic” in the data set on 3T3-L1 [3].
For the molecule `CCCCOC(=O)CC[C@@H](C)[C@H]1CC(=O)[C@@]2(C)C3=C(C(=O)C[C@]12C)[C@@]1(C)CC[C@H](O)C(C)(C)[C@@H]1C[C@@H]3O` [BUTYL LUCIDENATE N], in the data set with 3T3-L1 [1], the inhibition at 40 µg/mL turned out to be 56%. Further, the values for the Activity (in data set [4]; in the data set on 3T3-L1 [2]) were over 80% and “Non-toxic”, respectively. Moreover, the inhibition entry with 3T3-L1 [5] is “Dose-dependent effect”. Further, the “inhibition (INH)” value with 3T3-L1 [6] is on record as 56%.
With `C[C@H](CC(=O)C[C@@H](C)[C@H]1C[C@H](O)[C@@]2(C)C3=C(C(=O)C[C@]12C)[C@@]1(C)CCC(=O)C(C)(C)[C@@H]1C[C@@H]3O)C(=O)O` [GANODERIC ACID A], the inhibition at 40 µg/mL with 3T3-L1 [1] was found to be 22%. For the same molecule, the Activity result in the data set with 3T3-L1 [2] is reported as “Non-toxic”.
The matching figures for `CC(CC(=O)C[C@@H](C)[C@H]1CC(=O)[C@@]2(C)C3=C(C(=O)C[C@]12C)[C@@]1(C)CC[C@H](O)C(C)(C)[C@@H]1C[C@@H]3O)C(=O)O` (some centres undefined) [GANODERIC ACID B]: 22% and “Non-toxic”.
Consider `C[C@H](CC(=O)C[C@@H](C)[C@H]1CC(=O)[C@@]2(C)C3=C(C(=O)C[C@]12C)[C@@]1(C)CCC(=O)C(C)(C)[C@@H]1CC3=O)C(=O)O` [GANODERIC ACID E], for which, in the data set with 3T3-L1 [1], the inhibition at 40 µg/mL amounted to 22%. The Activity result in the data set with 3T3-L1 [2] was “Non-toxic”.
In the case of `CC(CC(=O)C[C@@H](C)[C@H]1C[C@H](O)[C@@]2(C)C3=C(C(=O)C[C@]12C)[C@@]1(C)CCC(=O)C(C)(C)[C@@H]1CC3)C(=O)O` (some centres undefined) [GANOLUCIDIC ACID A], the inhibition at 40 µg/mL in the data set on 3T3-L1 [1] turned out to be 22%. For the same molecule, the Activity entry was “Non-toxic” in the data set with 3T3-L1 [2] and “Toxic” with 3T3-L1 [3].
For `C[C@H](CCC(=O)O)[C@H]1CC(=O)[C@@]2(C)C3=C(C(=O)C[C@]12C)[C@@]1(C)CC[C@H](O)C(C)(C)[C@@H]1C[C@@H]3O` [LUCIDENIC ACID N], in the data set on 3T3-L1 [1], the inhibition at 40 µg/mL was determined as 22%. Moreover, in the data set with 3T3-L1 [2], the Activity entry is reported as “Non-toxic”.
As to `COC(=O)C(C)CC(=O)C[C@@H](C)[C@H]1C[C@H](O)[C@@]2(C)C3=C(C(=O)C[C@]12C)[C@@]1(C)CCC(=O)C(C)(C)[C@@H]1C[C@@H]3O` (some centres undefined) [METHYL GANODERATE A], the inhibition at 40 µg/mL in the data set on 3T3-L1 [1] is 22%. Further, the Activity entry in the data set on 3T3-L1 [2] is “Non-toxic”; in the data set with 3T3-L1 [3], “Toxic”.
Consider `COC(=O)C(C)CC(=O)C[C@@H](C)[C@H]1CC(=O)[C@@]2(C)C3=C(C(=O)C[C@]12C)[C@@]1(C)CC[C@H](O)C(C)(C)[C@@H]1C[C@@H]3O` (some centres undefined) [METHYL GANODERATE B], for which the inhibition at 40 µg/mL in the data set with 3T3-L1 [1] was 22%. Further, the Activity entry in the data set with 3T3-L1 [2] is “Non-toxic”.
With `COC(=O)C(C)CC(=O)C[C@@H](C)[C@H]1CC(=O)[C@@]2(C)C3=C(C(=O)C[C@]12C)[C@@]1(C)CCC(=O)C(C)(C)[C@@H]1C[C@@H]3O` (some centres undefined) [METHYL GANODERATE D], the inhibition at 40 µg/mL in the data set on 3T3-L1 [1] was 22%. Further, in the data set with 3T3-L1 [2], the Activity result is “Non-toxic”.
Regarding `COC(=O)C(C)CC(=O)C[C@@H](C)[C@H]1CC(=O)[C@@]2(C)C3=C(C(=O)C[C@]12C)[C@@]1(C)CCC(=O)C(C)(C)[C@@H]1CC3=O` (some centres undefined) [METHYL GANODERATE E], the inhibition at 40 µg/mL in the data set on 3T3-L1 [1] turned out to be 22%. Further, the Activity entry in the data set with 3T3-L1 [2] was “Non-toxic”.
The matching figures for `COC(=O)C(C)CC(=O)C[C@@H](C)[C@H]1CC(=O)[C@@]2(C)C3=C(C(=O)[C@@H](OC(C)=O)[C@]12C)[C@@]1(C)CC[C@H](O)C(C)(C)[C@@H]1CC3=O` (some centres undefined) [METHYL GANODERATE H]: 22% and “Non-toxic”.
As for `COC(=O)CC[C@@H](C)[C@H]1CC(=O)[C@@]2(C)C3=C(C(=O)C[C@]12C)[C@@]1(C)CCC(=O)C(C)(C)[C@@H]1C[C@@H]3O` [METHYL LUCIDENATE A], the inhibition at 40 µg/mL in the data set with 3T3-L1 [1] worked out at 22%. Moreover, the results for the Activity entry in the data set on 3T3-L1 [2] and with 3T3-L1 [3] were “Non-toxic” and “Toxic”, respectively.
As to `COC(=O)CC[C@@H](C)[C@H]1CC(=O)[C@@]2(C)C3=C(C(=O)[C@@H](OC(C)=O)[C@]12C)[C@@]1(C)CC[C@H](O)C(C)(C)[C@@H]1CC3=O` [METHYL LUCIDENATE E2], the inhibition at 40 µg/mL in the data set with 3T3-L1 [1] amounted to 22%. The Activity entry in the data set with 3T3-L1 [2] is on record as “Non-toxic”.
On to `COC(=O)CC[C@@H](C)[C@H]1CC(=O)[C@@]2(C)C3=C(C(=O)C[C@]12C)[C@@]1(C)CCC(=O)C(C)(C)[C@@H]1CC3=O` [METHYL LUCIDENATE F], for which the inhibition at 40 µg/mL in the data set on 3T3-L1 [1] was 22%. Moreover, the Activity result in the data set on 3T3-L1 [2] was “Non-toxic”.
For `COC(=O)CC[C@@H](C)[C@H]1CC(=O)[C@@]2(C)C3=C(C(=O)[C@@H](OC(C)=O)[C@]12C)[C@@]1(C)CC[C@H](O)C(C)(C)[C@@H]1C[C@@H]3O` [METHYL LUCIDENATE P], the inhibition at 40 µg/mL in the data set with 3T3-L1 [1] is 22%. In addition, the Activity result in the data set with 3T3-L1 [2] is “Non-toxic”.
